This series deals with MS2 coat protein. Nature of the series: apparent Kd, MS2 coat protein; higher = weaker binding; RNA-MaP array; FMN 200 µM where present. Put shortly: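 The apparent Kd is the median of filtered binding-curve fits, one per cluster, to green signal normalised to red-channel RNA signal and control-cluster median Fmax. The clusters were on Illumina sequencing chips, and stalled E. coli RNA polymerase had transcribed the designs on them. Titration used SNAP-549-labelled MS2 coat protein from 0.7 or 1.5 nM, doubling to 3 µM, without and then with constant ligand, in 100 mM Tris-HCl pH 7.5, 80 mM KCl, 4 mM MgCl2, BSA, DTT, yeast tRNA and Tween-20.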

[1] abbreviates: designed as: OFF switch for flavin mononucleotide, no ligand.
Setting [2] is: ligand present: flavin mononucleotide, designed as: OFF switch for flavin mononucleotide.
Setting [3] is: designed as: ON switch for flavin mononucleotide, no ligand.
The mark [4] stands for this setting: ligand present: flavin mononucleotide, designed as: ON switch for flavin mononucleotide.

With “AGUGUGUGGCAGGAUAUUCUAAUCGUGAGUCGGGAAGAAGGGUCUACAUGAGGAUCACCCAUGUAAGCGGUUGA”, the “apparent Kd” value turned out to be 132 nM under setting [1] and 144 nM under setting [2].

Take “AAAAAACAUGAGGAUCACCCAUGUGAGGAUAUCGGAAAAGGAAAAAAAAAAAAGAAGACGAGAAGGCACAAAGA”: the “apparent Kd” value is, setting by setting: under setting [1], 48.4 nM; under setting [2], 60.4 nM.

Turning to “AAAAUGUGAGGAUAUUAGUUGUACGUCAAUAGACGUAUAAGUGAGAAGGCACAUGAGGAUCACCCAUGUUCCUG”, the “apparent Kd” value runs as follows: under setting [1], 20.6 nM; under setting [2], 112 nM.

Consider “UGUGCUGAAGGAUAUGCGUAAGCUCGGUGACGAGCAGGUCUACAUGAGGAUCACCCAUGUAGAAGGUCAGUACU”, for which the “apparent Kd” value runs as follows: under setting [1], 15.8 nM; under setting [2], 16 nM.

Turning to “GGAGCACAUAUAAACAUGAGGAUCACCCAUGUCAAAAGACAUGAGGAUAUGGAUCGGAAAACGAUCUAGAAGGCAUGGUGCUCC”, the “apparent Kd” value came out at 644 nM under setting [3] and 29.6 nM under setting [4].

Turning to “AACCUGCGUGGAGGAUAUGAGUGGUUGGACGCAUCAGAAGGCCAGCAGCCACAUGAGGAUCACCCAUGUACAGACACAUGUUUC”, the “apparent Kd” value came to 245 nM under setting [3] and 95.1 nM under setting [4].

On to “CGAAGGGAGUCAGGAUAUGUUCCUUUCAUACGGACAGAAGGGACUCCUUACAUGAGGAUCACCCAUGUAAGGGUAGUCUUCAGG”, for which the “apparent Kd” value runs as follows: under setting [1], 60.7 nM; under setting [2], 90.6 nM.

In the case of “GAGUGACAUGAGGAUCACCCAUGUGAGGAUAUCGGACGGACCUAGUUAACAUCCGCCGCGAGAAGGCACAUCGG”, the “apparent Kd” value is, setting by setting: under setting [1], 156 nM; under setting [2], 27 nM.

With “AGUAAGAUGCAGAAGGUGUCAGCGAGAGCUGCGACAUGAGGAUCACCCAUGUACUAGUGAGAGUACAAGGAUAUGCAUCUUACA”, the “apparent Kd” value came to 313 nM under setting [3] and 45.7 nM under setting [4].

As for “GGAUAGGACAGAGGAUAUACGUGCUAGAGAUACUAGCAAAAUUUCCUCACAUGAGGAUCACCCAUGUAGAAGGCUGUUCUAUCG”, the “apparent Kd” value under setting [1] was 14.6 nM and the “apparent Kd” value under setting [2] was 473 nM.

As to “CUUAGACAUGAGGAUCACCCAUGUGAGGAUAUGAUGCGAAUAAAGAAAGAAGAAAGCAUCAGAAGGCACAUAUG”, the “apparent Kd” value came to 115 nM under setting [1] and 349 nM under setting [2].

As for “UAAACACCCUCAUGUGCCUGAGGACAUGAGGAUCACCCAUGUAAGGAUAUAGCCAUUAAAUCUAACUAGAAGGUACAGGACAUC”, the “apparent Kd” value runs as follows: under setting [1], 242 nM; under setting [2], 169 nM.

As for “CUAUUUAGUGCCUCAUGUACAUGAGGAUCACCCAUGUUAACUUAGGAUAUAUUUAUAUUGAUAGAGUAGAAGGAAGUACUAUUU”, the “apparent Kd” value reads like this: under setting [1], 22 nM; under setting [2], 18.8 nM.

As to “UUUGCAUUCCGAGGAUAUUCAUUUAAUGACUUCACAUGAGGAUCACCCAUGUGGCGAUAGCCUAGGGAGAAGGCGGUUUGCUUU”, the “apparent Kd” value worked out at 24.4 nM under setting [3] and 19.6 nM under setting [4].

Turning to “GCAGGUUUACGAGGAUAUGGGUGGUACGGACAUGAGGAUCACCCAUGUCUCCCAGAAGGCGUAGCCCAACAAAGAGAACAGGAG”, the “apparent Kd” value turned out to be 160 nM under setting [3] and 22.5 nM under setting [4].

Take “UUUGUUUAGGUAGGAUAUACUUUUAAUUUCUCUUUCCUUACAUGAGGAUCACCCAUGUUUACAUUGUAGAAGGACCACUUUGUU”: the “apparent Kd” value is, setting by setting: under setting [1], 21.8 nM; under setting [2], 19.8 nM.

With “GUGAAGAAUUAAGGAUAUUGAAUACAUAUGUUUAACAUGAGGAUCACCCAUGUGGGUUGCGGUAUCGAGAAGGUAAAUUACUGG”, the “apparent Kd” value reads like this: under setting [3], 111 nM; under setting [4], 126 nM.

As to “UGGUACUAGGGAGGAUAUGGGAAAAUACAUGAGGAUCACCCAUGUUUAAGAAUGCCGAGAGGCAACUAGAAGGCCCUAGUACCU”, the “apparent Kd” value reads like this: under setting [3], 16.2 nM; under setting [4], 5.26 nM.

For the sequence “CAACCAGUGAAGGAUAUCAUCGAGGCUCGGCAUUGAGAAGGUUACACAUGAGGAUCACCCAUGUGGUUUCGUUC”, the “apparent Kd” value under setting [1] is 14.5 nM and the “apparent Kd” value under setting [2] came out at 14.7 nM.

Turning to “GCGUCAGAAUUAAUUGUGACAGGCAGAAGGCCAUAUUUCAUGUCAGACAUGAGGAUCACCCAUGUGGAGGAUAUGCAGUUACAC”, the “apparent Kd” value under setting [1] worked out at 43.4 nM and the “apparent Kd” value under setting [2] was 98.7 nM.

For “CCAUAGUACAAUUUAGAUCUACAUGAGGAUCACCCAUGUACUGAGGAUAUCAGCUCGAAUAGAGCUGAGAAGGCAGAAUUAAUU”, the “apparent Kd” value was determined as 132 nM under setting [3] and 59.2 nM under setting [4].

Regarding “GGACUGGACUAGAAGGGUGAUGCGCUCGCAGACACAGGAUAUAGUCACAUGAGGAUCACCCAUGUCGGUCCAAGUGAAGAAACU”, the “apparent Kd” value runs as follows: under setting [3], 98.2 nM; under setting [4], 24.4 nM.

In the case of “AGUAUGCGGCAGGAUAUCCAUCCGCGAAAAGGUGGAGAAGGGCUGACAUGAGGAUCACCCAUGUGCGUUUUGUA”, the “apparent Kd” value is, setting by setting: under setting [1], 56 nM; under setting [2], 40 nM.

As for “AUUUCGACCACAGGAUAUGUUUGACCGAUACUUACAGAAGGGUGGUCCACGCGCACAAGCACAUGAGGAUCACCCAUGUAACGA”, the “apparent Kd” value under setting [3] is 20.1 nM and the “apparent Kd” value under setting [4] was determined as 60.7 nM.

Take “UGUUGUAUUACAGGAUAUCUAUUGUUGUUAUUUAGAGAAGGGUAUUCACAUGAGGAUCACCCAUGUAUAUACGAGGAAGUUGUG”: the “apparent Kd” value by setting is: under setting [3], 56 nM; under setting [4], 56.6 nM.

“GCAUGCAAGUAGAAGGACGGAUAUUUUGAUACCGUAGGAUAUGCAGAAUCAUAUCCACAUGAUAACAUGAGGAUCACCCAUGUA”: the “apparent Kd” value was found to be 15 nM under setting [1] and 13.7 nM under setting [2].

For the sequence “GGCCUGUAAGGAUAUUAGUAGUAGUCAGAAAAGACUAUUACUGAGAAGGUACAUGAGGAUCACCCAUGUUGGCC”, the “apparent Kd” value reads like this: under setting [1], 17.4 nM; under setting [2], 20.1 nM.

With “AAGCGAGGGACAGGAUAUGCAGCGAAACUCGCCGCAGAAGGGUCGACAUGAGGAUCACCCAUGUCCUUACGCUCCAAGUAGUGG”, the “apparent Kd” value turned out to be 232 nM under setting [3] and 299 nM under setting [4].

With “UGUUGUAUUACAGGAUAUCUAUUAAUUUUAUUUAGAGAAGGGUAUUCACAUGAGGAUCACCCAUGUAUAUACGAGGAAGUUGUG”, the “apparent Kd” value reads like this: under setting [3], 53.7 nM; under setting [4], 57.1 nM.

Regarding “CGAUUGUAUAGAGGAUAUGUUAUACAUGAGGAUCACCCAUGUGAGGUGGAAAUAUUUAAUUACAUACAGAAGGCUAUACAAUCG”, the “apparent Kd” value under setting [1] is 231 nM and the “apparent Kd” value under setting [2] was found to be 237 nM.

In the case of “UGUCUGAUCUAAUAACAUGAGGAUCACCCAUGUGUUCACAACUAGGAUAUCGAUUAUUAAAACGUCGAGAAGGAGUAUACAUUA”, the “apparent Kd” value was 34.5 nM under setting [1] and 43.6 nM under setting [2].

On to “CUAUUCCGAGGAUAUACAUGAGGAUCACCCAUGUCGGGCCUCAGCGUUUAGCGCGUAAGUAGAAGGUGGGUUUC”, for which the “apparent Kd” value by setting is: under setting [1], 32.3 nM; under setting [2], 37.8 nM.

Regarding “UUGGACGUCGUAGGAUAUGUAGGAUAUUCCUACAUGAGGAUCACCCAUGUUGACAUGGAACAAGGACAGAAGGACGAUGUCCAU”, the “apparent Kd” value was 493 nM under setting [3] and 17.4 nM under setting [4].

“AGCUAGUACCGAGGAUAUACAUACAUGAGGAUCACCCAUGUAUACAUGAAUUAAUGAGACUACAUGUAGAAGGCGGUACUAGCA”: the “apparent Kd” value runs as follows: under setting [3], 69.1 nM; under setting [4], 16 nM.

With “AAGAACAACCAGAAGGCAAGGCAAACAUGAGGAUCACCCAUGUAAUAUUUGAGGAUAUGGGUUCGACGUGGUCUAAAGUCAGGU”, the “apparent Kd” value runs as follows: under setting [3], 120 nM; under setting [4], 14.1 nM.

On to “UUAUGAGAGCAGGAUAUCUUAUAUGUGUAUUAAAGAGAAGGGCUCACAUGAGGAUCACCCAUGUGGUCCUAGAU”, for which the “apparent Kd” value is, setting by setting: under setting [1], 44.2 nM; under setting [2], 309 nM.

“AAAAAGGCAGGAUAUACAUGAGGAUCACCCAUGUAAAGAAAGAAAGAGGUGAAAGAAAGUAGAAGGGCCAAAAA”: the “apparent Kd” value came out at 160 nM under setting [1] and 179 nM under setting [2].

Consider “UCCUCUUUGAAGAAGGCGUGGCCAUGCAAGCCGCGAGGAUAUUCACAUGAGGAUCACCCAUGUGGAUUUCAGUCCGCUCAAAAC”, for which the “apparent Kd” value reads like this: under setting [1], 13.4 nM; under setting [2], 68 nM.

On to “AUUAUGAAGCAGUUAUAACUCUAAACAUGAGGAUCACCCAUGUAGGAUAUCAGCACGAUAAGUGCUGAGAAGGACAUCUGCUUC”, for which the “apparent Kd” value turned out to be 15.3 nM under setting [1] and 18.4 nM under setting [2].

Consider “GCGUAAUAGGUGUAGCUAGUCGUACAAGAAGGGUGGAGAACAUGAGGAUCACCCAUGUGGUCUAUACAGGAUAUUGUUAUACGC”, for which the “apparent Kd” value reads like this: under setting [3], 176 nM; under setting [4], 30.5 nM.

Take “GCAAAGCCUGACAUGAGGAUCACCCAUGUUAGAUUGUUAUGUCAGGAUAUUGUCUAGAACCUAGACAAGAAGGGAUGCUUUGCU”: the “apparent Kd” value by setting is: under setting [3], 337 nM; under setting [4], 26.4 nM.

Regarding “CUAGAUAUGUAAGGAUAUAUAGUGGAAUACACUAUAGAAGGUAUGUGAUAACAUGAGGAUCACCCAUGUCAUUGGAUAUCUAGA”, the “apparent Kd” value reads like this: under setting [3], 67.5 nM; under setting [4], 60.3 nM.

For “AUAUCGUCAGGAUAUGCUAGUAAAUGUUUCAUUUCUUCAUAGCAGAAGGGACAUGAGGAUCACCCAUGUAAGUC”, the “apparent Kd” value under setting [1] was determined as 37.6 nM and the “apparent Kd” value under setting [2] amounted to 39.6 nM.

On to “GGGAAGUGAGGAUAUAUGAGAGAGGCUGAACCGGACGAGAAGUAGAAGGCACAUGAGGAUCACCCAUGUAGGGA”, for which the “apparent Kd” value worked out at 118 nM under setting [1] and 86 nM under setting [2].

For the sequence “GCUCGAUGCGCUGAGCACAUGAGGAUCACCCAUGUAAAAUAUCAGGAUAUUUACGUGCUUUAUGUAGAGAAGGGAUUAUCGAGC”, the “apparent Kd” value reads like this: under setting [3], 101 nM; under setting [4], 41.4 nM.

Take “UCGGCGCGAGGAUAUACGUUUGCUCUUUUUCGUUUUUGUGUACAUGAGGAUCACCCAUGUAGAAGGCGCGCCGC”: the “apparent Kd” value by setting is: under setting [1], 17.9 nM; under setting [2], 63.7 nM.

Regarding “UUAAAUCAUGUAGGAUAUGCAUGGCGAAGCUACGCAGAAGGACAUGAGGAUCACCCAUGUUAUAGCGUCUGAGAACAGAUGCAA”, the “apparent Kd” value was 82.8 nM under setting [1] and 264 nM under setting [2].

“CAAGCGGGAGGAUAUACAGGGUUGUCCGAAAAUCGCCAGCCACAUGAGGAUCACCCAUGUAGAAGGCCUAUAGA”: the “apparent Kd” value is 53 nM under setting [1] and 23.9 nM under setting [2].

As a reminder, the apparent Kd is the concentration giving half-maximal binding under the conditions of the assay.

The values above are taken from the EternaBench riboswitch data.
